Data taken from ChEMBL document CHEMBL2062453, “Lead optimization through VLAK protocol: new annelated pyrrolo-pyrimidine derivatives as antitumor agents” (2012).

Experiments:
Type in all cases: functional
[1] = test system: SN12C; assay: Cytotoxicity against human SN12C cells assessed as cell growth at 10 uM after 48 hrs by SRB assay relative to control; conditions: read-out: Activity
[2] = test system: OVCAR-8; assay: Cytotoxicity against human OVCAR8 cells assessed as cell growth at 10 uM after 48 hrs by SRB assay relative to control; conditions: OVCAR-8, 48 h, read-out: Activity
[3] = test system: HCC 2998; assay: Cytotoxicity against human HCC2998 cells assessed as cell growth at 10 uM after 48 hrs by SRB assay relative to control; conditions: HCC 2998, 48 h, read-out: Activity
Method in brief: (§1)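 NCI primary screen of about 60 human tumour lines. Cells inoculated and preincubated, then a single test concentration added and cultures incubated 48 h. Result given as percent growth (G%) of treated versus untreated control cells.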

[4] = test system: MDA-MB-435; assay: Cytotoxicity against human MDA-MB-435 cells assessed as cell growth at 10 uM after 48 hrs by SRB assay relative to control; conditions: MDA-MB-435, 48 h, read-out: Activity
[5] = test system: HT-29; assay: Cytotoxicity against human HT-29 cells assessed as cell growth at 10 uM after 48 hrs by SRB assay relative to control; conditions: HT-29, 48 h, read-out: Activity; method in brief: as §1
[6] = test system: SF-268; assay: Cytotoxicity against human SF268 cells assessed as cell growth at 10 uM after 48 hrs by SRB assay relative to control; conditions: SF-268, 48 h, read-out: Activity
[7] = test system: MDA-MB-231; assay: Cytotoxicity against human MDA-MB-231 cells assessed as cell growth at 10 uM after 48 hrs by SRB assay relative to control; conditions: MDA-MB-231, 48 h, read-out: Activity; method in brief: as §1
[8] = test system: TK-10; assay: Cytotoxicity against human TK10 cells assessed as cell growth at 10 uM after 48 hrs by SRB assay relative to control; conditions: TK-10, 48 h, read-out: Activity
Method in brief: (§2)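 NCI single-dose primary screen across about 60 human tumour lines. Each line was inoculated and preincubated on microtiter plates, then exposed to one concentration of agent for 48 h. Growth is reported as percent growth (G%) of treated cells versus untreated control cells.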

[9] = test system: HOP-62; assay: Cytotoxicity against human HOP62 cells assessed as cell growth at 10 uM after 48 hrs by SRB assay relative to control; conditions: HOP-62, 48 h, read-out: Activity; method in brief: as §1
[10] = test system: Hs-578T; assay: Cytotoxicity against human Hs578T cells assessed as cell growth at 10 uM after 48 hrs by SRB assay relative to control; conditions: read-out: Activity; method in brief: as §1
[11] = test system: SNB-19; assay: Cytotoxicity against human SNB19 cells assessed as cell growth at 10 uM after 48 hrs by SRB assay relative to control; conditions: SNB-19, 48 h, read-out: Activity
[12] = test system: SK-OV-3; assay: Cytotoxicity against human SKOV3 cells assessed as cell growth at 10 uM after 48 hrs by SRB assay relative to control; conditions: SK-OV-3, 48 h, read-out: Activity
[13] = test system: 786-0; assay: Cytotoxicity against human 786-0 cells after 48 hrs by SRB assay; conditions: 786-0, 48 h; for TGI: read-out: pTGI (converted)
Method in brief: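 NCI 60-cell five-dose screen. Cells grown in RPMI 1640 with 5% FBS and 2 mM glutamine, plated at 5000–40,000 cells/well, and preincubated 24 h at 37 °C in 5% CO2. Time-zero plates fixed with TCA. Five serial dilutions of DMSO stock added, then 48 h exposure. TCA fixation, 0.4% SRB staining, absorbance read at 515 nm. GI50 from [(Ti−Tz)/(C−Tz)]×100 = 50.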

[14] = test system: SK-MEL-2; assay: Cytotoxicity against human SK-MEL-2 cells assessed as cell growth at 10 uM after 48 hrs by SRB assay relative to control; conditions: SK-MEL-2, 48 h, read-out: Activity
[15] = test system: MOLT-4; assay: Cytotoxicity against human MOLT4 cells assessed as cell growth at 10 uM after 48 hrs by SRB assay relative to control; conditions: MOLT-4, 48 h, read-out: Activity
[16] = test system: OVCAR-3; assay: Cytotoxicity against human OVCAR3 cells assessed as cell growth at 10 uM after 48 hrs by SRB assay relative to control; conditions: OVCAR-3, 48 h, read-out: Activity
[17] = test system: SK-MEL-2; assay: Cytotoxicity against human SK-MEL-2 cells after 48 hrs by SRB assay; conditions: SK-MEL-2, 48 h; for TGI: read-out: pTGI (converted)
Method in brief: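 Five-dose screen, 10-fold or ½-log dilutions, compound stock in DMSO. Cells were in RPMI 1640 with 5% FBS and 2 mM glutamine at 5000–40,000 cells/well, preincubated 24 h, 37 °C, 5% CO₂, with a time-zero plate TCA-fixed. After 48 h drug exposure, cells were TCA-fixed and stained with 0.4% SRB, read at 515 nm. GI50, TGI and LC50 were derived from time-zero, control and test absorbances.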

[18] = test system: SW-620; assay: Cytotoxicity against human SW620 cells assessed as cell growth at 10 uM after 48 hrs by SRB assay relative to control; conditions: SW-620, 48 h, read-out: Activity; method in brief: as §2
[19] = test system: HCT-116; assay: Cytotoxicity against human HCT116 cells assessed as cell growth at 10 uM after 48 hrs by SRB assay relative to control; conditions: HCT-116, 48 h, read-out: Activity; method in brief: as §1
[20] = test system: A498; assay: Cytotoxicity against human A498 cells assessed as cell growth at 10 uM after 48 hrs by SRB assay relative to control; conditions: A498, 48 h, read-out: Activity; method in brief: as §1
[21] = test system: NCI-H322M; assay: Cytotoxicity against human NCI-H322M cells assessed as cell growth at 10 uM after 48 hrs by SRB assay relative to control; conditions: read-out: Activity
[22] = test system: RPMI-8226; assay: Cytotoxicity against human RPMI8226 cells assessed as cell growth at 10 uM after 48 hrs by SRB assay relative to control; conditions: RPMI-8226, 48 h, read-out: Activity
[23] = test system: CAKI-1; assay: Cytotoxicity against human Caki1 cells assessed as cell growth at 10 uM after 48 hrs by SRB assay relative to control; conditions: CAKI-1, 48 h, read-out: Activity; method in brief: as §1
[24] = test system: UACC-62; assay: Cytotoxicity against human UACC62 cells assessed as cell growth at 10 uM after 48 hrs by SRB assay relative to control; conditions: UACC-62, 48 h, read-out: Activity; method in brief: as §2
[25] = test system: NCI-H522; assay: Cytotoxicity against human NCI-H522 cells assessed as cell growth at 10 uM after 48 hrs by SRB assay relative to control; conditions: NCI-H522, 48 h, read-out: Activity
[26] = test system: HL-60(TB); assay: Cytotoxicity against human HL-60(TB) cells assessed as cell growth at 10 uM after 48 hrs by SRB assay relative to control; conditions: HL-60, 48 h, read-out: Activity
[27] = test system: SK-MEL-28; assay: Cytotoxicity against human SK-MEL-28 cells assessed as cell growth at 10 uM after 48 hrs by SRB assay relative to control; conditions: SK-MEL-28, 48 h, read-out: Activity
[28] = test system: BT-549; assay: Cytotoxicity against human BT549 cells assessed as cell growth at 10 uM after 48 hrs by SRB assay relative to control; conditions: BT-549, 48 h, read-out: Activity; method in brief: as §1

Row | SMILES | growth at 10 µM [1] [%] | growth at 10 µM [2] [%] | growth at 10 µM [3] [%] | growth at 10 µM [4] [%] | growth at 10 µM [5] [%] | growth at 10 µM [6] [%] | growth at 10 µM [7] [%] | growth at 10 µM [8] [%] | growth at 10 µM [9] [%] | growth at 10 µM [10] [%] | growth at 10 µM [11] [%] | growth at 10 µM [12] [%] | GI50 [13] [µM] | LC50 [13] [µM] | TGI [13] [µM] | growth at 10 µM [14] [%] | growth at 10 µM [15] [%] | growth at 10 µM [16] [%] | GI50 [17] [µM] | LC50 [17] [µM] | further results
1 | CSC1=Nc2c(c(C)c(-c3ccccc3)n2CCCN2CCCCC2)C2=NC(=O)CC(C)N12 (stereo not drawn) | 45 | 45 | 61 | 26 | 21 | 66 | 70 | 49 | 82 | 11 | 20 | 27 | 3.55 | > 100 | 47.9 | 63 | 68 | 24 | 2.14 | 20.9 | TGI [17]: 5.25 µM; growth at 10 µM [18]: 62%; growth at 10 µM [19]: 43%; growth at 10 µM [20]: 81%; growth at 10 µM [21]: 62%; growth at 10 µM [22]: -51%; growth at 10 µM [23]: 67%; growth at 10 µM [24]: 54%; growth at 10 µM [25]: 36%; growth at 10 µM [26]: -33%; growth at 10 µM [27]: 43%
2 | CSC1=Nc2c(c(C)c(-c3ccccc3)n2CCCCl)C2=NC(=O)CN12 | 86 | 88 | 72 | -31 | 23 | 77 | 65 | 105 | 64 | 85 | 81 | 88 | 8.51 | > 100 | 61.7 | 75 | 51 | 85 | 10.5 | 74.1 | growth at 10 µM [28]: 61%; TGI [17]: 27.5 µM; growth at 10 µM [18]: 44%; growth at 10 µM [19]: 27%; growth at 10 µM [20]: 47%; growth at 10 µM [21]: 82%; growth at 10 µM [22]: 51%; growth at 10 µM [23]: 58%; growth at 10 µM [24]: 37%; growth at 10 µM [25]: 56%; growth at 10 µM [26]: 27%; growth at 10 µM [27]: 56%
